The text below walks through data of ChEMBL document CHEMBL1128473, “[(Biaryloxy)alkyl]isoxazoles: picornavirus inhibitors” (J Med Chem, 1995).

Series [1] is described as follows: Metabolic stability expressed as half life values was monitored in vitro liver microsomal assay. The format is ADME, Microsome. The conditions noted are these: liver microsomes. On the technique in general: Liver microsomes are vesicles of endoplasmic reticulum, rich in cytochrome P450 enzymes.
The subject of another series is Human rhinovirus sp. The series can be described thus: Concentration inhibiting 50% of the serotypes tested to 50% of the viral concentration of untreated controls following 72 hr of exposure. In kind it is functional. In a few lines: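 Tissue culture infectious dose (TCID50) assay against a panel of 10 human rhinovirus serotypes. For each serotype, the viral concentration was compared with untreated controls after 72 h of compound exposure. MIC50 is the compound concentration at which half of the serotypes tested are reduced to 50% of the untreated-control viral concentration.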

Converted amounts (≈) assume the structure as drawn.

Broadly, the half-life is the time needed for the level to fall by half in the phase considered. A higher half-life goes with slow decline. Molecule `Cc1cc(CCCOc2c(C)cc(-c3ccccc3)cc2C)on1` came in with a half-life in series [1] greater than 3.33 h. In addition, in the series on Human rhinovirus sp., the MIC50 is 0.16 µM (≈ 0.0514 µg/mL). The like results for `Cc1ccc(-c2cc(C)c(OCCCc3cc(C)no3)c(C)c2)cc1` were, in that order, greater than 3.33 h and 0.12 µM (≈ 0.0403 µg/mL). Consider `Cc1cc(CCCOc2c(C)cc(-c3cccc(O)c3)cc2C)on1`, for which the MIC50 against Human rhinovirus sp. was 0.44 µM (≈ 0.148 µg/mL).
